# M1 antag – blocks the rat M1 muscarinic receptor response to acetylcholine; P08482; AID 628; actives 3.4% (n = 64,000); B-score at 10 µM; CHO-M1 cells, Fluo-4 calcium, ACh EC80 antagonist mode; stronger effect = lower value;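 active = calcium fluorescence response, raw or row-and-column corrected B-score, differing from the plate sample mean either way at a set confidence level, mostly lower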
# hDAT+cocaine – changed human dopamine transporter uptake under cocaine IC80; B-score at 10 µM; AID 449768; actives 1.3% (n = 110,000); Q01959; LLC-PK1 hDAT cells, [14C]-dopamine uptake with cocaine IC80; actives deviate in either direction;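 active = Z score or B-score, a plate-position-corrected score, falls beyond the plate's 99.7% confidence bounds, in either direction; inactive = both scores lie inside the 99.7% bounds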;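 also: scored against the spread of the other compound wells on the same plate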
# BAP1 block – human BAP1 deubiquitinase inhibition. recombinant BAP1, Ub-AMC hydrolysis fluorescence kinetic; stronger effect = lower value. calls only at 20 µM. actives 0.48% (n = 72,000);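 active = activity remaining at or below 50% of control, provided the compound also passes the data quality filters; inactive = the rest, including low values that fail the filters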;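 also: 100% = DMSO wells rate and 0% = substrate alone blank rate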
# Target sequence (Q92560 whole entry, looked up): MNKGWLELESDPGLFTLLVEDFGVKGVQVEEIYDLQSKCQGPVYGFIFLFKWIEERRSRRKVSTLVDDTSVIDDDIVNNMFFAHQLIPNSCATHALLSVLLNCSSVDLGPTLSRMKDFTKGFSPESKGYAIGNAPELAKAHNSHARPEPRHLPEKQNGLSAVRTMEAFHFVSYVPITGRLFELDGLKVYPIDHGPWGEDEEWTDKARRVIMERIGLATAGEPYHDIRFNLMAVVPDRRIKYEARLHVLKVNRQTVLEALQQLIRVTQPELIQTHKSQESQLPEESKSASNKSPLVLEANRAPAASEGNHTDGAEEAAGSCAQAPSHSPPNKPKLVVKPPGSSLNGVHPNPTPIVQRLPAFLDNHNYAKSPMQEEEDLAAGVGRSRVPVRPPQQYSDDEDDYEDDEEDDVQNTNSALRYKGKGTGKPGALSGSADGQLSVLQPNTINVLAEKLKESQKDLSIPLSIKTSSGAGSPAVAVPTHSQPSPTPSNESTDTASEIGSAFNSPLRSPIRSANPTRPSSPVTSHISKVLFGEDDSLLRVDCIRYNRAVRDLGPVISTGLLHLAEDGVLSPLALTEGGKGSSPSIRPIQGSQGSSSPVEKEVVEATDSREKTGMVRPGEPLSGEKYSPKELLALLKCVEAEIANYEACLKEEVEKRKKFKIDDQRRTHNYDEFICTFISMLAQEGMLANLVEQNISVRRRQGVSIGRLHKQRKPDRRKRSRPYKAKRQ
# D1 allo mod – allosterically modulates the human D1 dopamine receptor | HEK293 D1, CRE-luciferase, dopamine EC30 potentiation; actives deviate in either direction | AID 641 | actives 5.9% (n = 58,000) | P21728 | B-score at 10 µM;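 active = luminescence count or its row- and column-corrected plate score outside the 99.7% band of the plate's sample wells, on either side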
# M1 agonist – activates the M1 muscarinic receptor | CHO-M1 cells, Fluo-4 calcium fluorescence, agonist mode; stronger effect = higher value | B-score at 10 µM | actives 3% (n = 64,000);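 active = fluorescence rise, raw or as B-score row- and column-corrected plate score, outside the 99.7% band of its plate's samples, either direction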
# HEK293 NFkB inh – inhibitors of the PMA/ionomycin-induced NF-kB reporter in HEK293 cells. HEK-293 NF-kB luciferase reporter, luminescence. actives 0.21% (n = 62,000). inhibition, % at 3 µM;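 active = inhibition above the mean of all tested compounds plus 3 SD, cut at about 40% in these data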;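 also: 0% = stimulated DMSO wells and 100% = 10 µM reference inhibitor 5653914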
#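 Timing: 1 h pretreatment, 16 h stimulation, 37 °C; system: HEK-293 cells with stable firefly luciferase reporter driven by four HIV NF-kB elements; doses: 3 µM once, 0.30% DMSO; measured by: luciferase luminescence; control set: DMSO and 10 µM reference inhibitor; repeats: single test; reagent: PMA plus ionomycin mix as NF-kB-activating stimulus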
# M1 ag confirm – rat M1 muscarinic agonism, confirmation; shares compounds with M1 agonist; CHO-M1 cells, Fluo-4 calcium fluorescence, agonist mode; actives lie on both sides; fluorescence change (max-min) at 10 µM; actives 19% (n = 1,700); AID 1488;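 active = fluorescence change differs from the solvent-only DMSO control mean at a set confidence level in both duplicate runs; inconclusive = differs from solvent-only control mean in just one of two runs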;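 also: an EC20 dose of acetylcholine follows compound addition during the same imaging run; raw fluorescence intensity difference in instrument units with no normalization to controls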
# M4 agonist ctr – rat M4 muscarinic agonism, M1 counter-screen. shares compounds with M1 agonist. CHO M4/Gqi5 cells, Fluo-4 calcium fluorescence, agonist mode; actives lie on both sides. fluorescence change (max-min) at 10 µM. actives 9% (n = 1,700);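 active = fluorescence change differing from the plate's solvent-only control wells at 99.7% confidence in both duplicates, whether higher or lower; inconclusive = differs from solvent controls in only one of two duplicates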
# * = called active by the depositor; i = inactive; ? = inconclusive; nt = no result given. The list is not random: actives were taken first. Their share in the collection is about 7.2%.
SMILES,M1 antag,hDAT+cocaine,BAP1 block,D1 allo mod,M1 agonist,HEK293 NFkB inh,M1 ag confirm,M4 agonist ctr
COc1ccccc1C(=O)Nc1cccc(-c2cn3ccsc3n2)c1,0.251,-0.185,i,-1.42,4.69*,0.7,?,-40.3
CCc1ccc(CNCc2cccnc2)cc1,0.0276,-1.01,i,-0.557,17.7*,10.9,-13.7,?
CCOC(=O)c1cc2c(=O)n3ccccc3nc2n(CCOC)c1=NC(=O)C(C)(C)C,nt,-0.681,nt,0.852,nt,-8.3,nt,nt
Cc1ccc(S(=O)(=O)NC(CC(=O)O)c2ccccc2)c(C)c1 (centres undefined),0.603,-0.286,i,-0.196,0.12,2.4,nt,nt
O=c1oc2c3c4c(cc2c2c1CCC2)OCCN4CCC3,-1.4,0.384,nt,1.35,23.6*,11.0,111*,92.7
Cn1nc(-c2ccc(OCC(=O)Nc3cccnc3)cc2)c2ccccc2c1=O,-0.59,-0.164,i,-0.0118,6.19*,12.5,?,-37.7
COc1ccc(CCNC(=O)c2ccccc2NC(=O)c2ccco2)cc1OC,-0.137,1.62,i,0.665,3.97*,2.6,?,-77.5*
COCCOC(=O)C1=C(C)NC2=C(C(=O)CCC2)C1c1cc(OC)ccc1OC (centres undefined),nt,nt,i,nt,nt,nt,nt,nt
CCCCC(=O)Nc1ccc(C(=O)NCc2ccncc2)cc1,1.33,-0.958,i,-1.17,19*,23.4,?,-48.7
Cc1n[nH]c(C)c1N1C(=O)c2cccc3c(N4CCCCCC4)ccc(c23)C1=O,-13.7*,1.42,i,1.42,451*,13.7,2972*,2513*
O=C(Nc1sc2c(c1C(=O)O)CCC2)c1ccccc1Br,nt,nt,i,nt,nt,nt,nt,nt
O=c1[nH]c2c(s1)C=Nc1ccccc1N2,-0.904,-0.603,i,-0.124,69.4*,-7.1,249*,227*
COc1ccccc1N1CCN(C(=O)CCCC2=NS(=O)(=O)c3ccccc3N2)CC1,-0.00139,0.903,i,-0.635,3.16*,10.2,-21.5*,-54.1
Cc1ccc2nc(SCC(=O)Nc3c(C)n(C)n(-c4ccccc4)c3=O)[nH]c2c1,-0.0409,-0.443,i,1.39,2.93*,13.4,-7.1,-31.5
Cc1ccccc1S(=O)(=O)Cc1ccc(C(=O)N2CCN(c3cccc(C)c3C)CC2)o1,-0.631,1.12,i,-4.33,9.65*,27.8,?,-31.3
CC(=O)Nc1nc(C)c(-c2csc(Nc3ccc(O)cc3)n2)s1,-2.03*,-0.0011,i,1.3,6.39*,18.1,-10.1,?
Cc1ccnc(N2C(=O)c3ccc(Oc4ccc5c(c4)C(=O)N(c4cc(C)ccn4)C5=O)cc3C2=O)c1,nt,nt,i,nt,nt,nt,nt,nt
COc1ccc2nc(NC(=O)c3ccc(C)c(C)c3)sc2c1,nt,nt,i,nt,nt,nt,nt,nt
CS(=O)(=O)c1ccc(-c2nn[nH]n2)cc1,0.488,0.536,i,-0.623,-0.0166,15.3,nt,nt
COc1ccccc1Nc1ccc2ccccc2c1,nt,nt,i,nt,nt,nt,nt,nt
Cc1ccc(-c2nnc(N)s2)cc1C,nt,nt,i,nt,nt,nt,nt,nt
CC(=O)c1c(C)n(CC(=O)NCc2ccc3c(c2)OCO3)c2ccccc12,-0.489,2.01,i,-1.69,3.37*,12.4,?,-36.5
CN1CCN(C(=O)CSc2nc(-c3cccs3)cc(-c3cccs3)c2C#N)CC1,-1.11,0.0406,i,0.813,5.72*,2.6,-1.39,-15.5
CCCCCC(=O)NC(NC(=S)N1CCOCC1)C(Cl)(Cl)Cl (centres undefined),nt,-1.02,nt,nt,nt,nt,nt,nt
Cc1cccc(C)c1NC(=O)CSc1nnnn1-c1ccccc1,nt,nt,i,nt,nt,nt,nt,nt
SMILES,M1 antag,hDAT+cocaine,BAP1 block,D1 allo mod,M1 agonist,HEK293 NFkB inh,M1 ag confirm,M4 agonist ctr
Cc1cc(C)nc(SCC(=O)c2c[nH]c3ccccc23)n1,nt,nt,i,nt,nt,nt,nt,nt
CC1(C)NC(=O)N(CC(O)COc2ccccc2C(=O)Nc2ccccc2)C1=O (centres undefined),-2.44,-0.308,i,nt,5.38*,nt,?,-42.4
CCOC(=O)C1=C(N)Oc2cc(C)n(CCc3ccc(OC)c(OC)c3)c(=O)c2C1c1cccnc1 (centres undefined),-0.648,0.844,i,-0.0728,8.47*,22.8,?,-67.2
Cc1ccc(CS(=O)(=O)CCC(=O)NCc2ccc3c(c2)OCO3)cc1,0.288,0.13,i,-0.107,0.203,12.4,nt,nt
Cc1nn2c(-c3cccc(NC(=O)c4ccco4)c3)nnc2c2ccccc12,-1.04,1.41,i,-3.34,5.75*,6.3,-15.6,?
O=C(O)c1ccc2c3c(ncnc13)-c1ccccc1C2=O,0.438,nt,i,-0.339,-1.2,-2.2,nt,nt
CCn1c(C(=O)N2CCC(C(=O)N3CCN(c4ccccn4)CC3)CC2)cc2sccc21,-0.704,0.773,i,-1.17,2.55*,-5.6,-18.8,?
c1ccc(-c2nc(-n3ccnc3)nc(-n3ccnc3)n2)cc1,-2.44,1.81,i,2.81,7.86*,10.2,-0.704,2.26
CCOc1cccc(C(=O)Nc2nc(-c3ccc(S(=O)(=O)N4CCOCC4)cc3)cs2)c1,-0.467,-0.31,nt,-1.68,3.73*,33.0,-25.6,-24.1
COc1ccc(NC(=O)c2ccccc2NC(=O)CN2C(=O)c3ccccc3C2=O)cc1,nt,nt,i,nt,nt,nt,nt,nt
COc1ccc(-n2nnnc2SCC(=O)c2ccc(O)c(O)c2)cc1,-0.00916,-0.154,i,-0.928,10.7*,14.6,-7.31,-53.9
O=C1CCCC2=C1C(c1cccc(Br)c1)Nc1ccc(C(=O)c3ccccc3)cc1N2 (centres undefined),nt,nt,i,nt,nt,nt,nt,nt
CCCOC(=O)C1=C(C)NC2=C(C(=O)CC(c3ccccc3)C2)C1c1ccc(O)c(OCC)c1 (centres undefined),nt,nt,i,nt,nt,nt,nt,nt
C=CCn1c2ccccc2c2nnc(SCCCn3c(=O)[nH]c4ccccc43)nc21,-6.62*,3.7*,nt,2.33,5.32*,17.7,-3.69,-18.2
Cc1cc(Cl)ccc1Oc1ncc(-c2ccc(Cl)cc2)cn1,nt,-0.206,nt,nt,nt,nt,nt,nt
O=C(c1ccco1)N1CCN(c2nc3ccccc3n3nnnc23)CC1,-1.43,-0.287,i,1.07,7.4*,5.6,22.1,14.4
